Measurements reported in ChEMBL document CHEMBL3784997 (J Med Chem, 2016).

How the values were obtained:
[1] = molecular target: Adenosine receptor A2a (Homo sapiens) (UniProt P29274); assay: Displacement of [3H]ZM241385 from human Adenosine A2A receptor expressed in HeLa cells at 1 uM after 30 mins; assay type: cell-based
In short: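 Membranes from HeLa cells expressing human A2A were labelled with 3 nM [3H]ZM241385, with non-specific binding defined by 50 µM NECA, and incubated at 25 °C for 30 min. The value is percent displacement of specific binding at 1 µM test compound (n = 2).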

[2] = molecular target: T1, Adenosine receptor A1 (Homo sapiens) (UniProt P30542); assay: Displacement of [3H]DPCPX from human Adenosine A1 receptor expressed in CHO cells at 1 uM after 60 mins; assay type: cell-based
T1 sequence (whole entry): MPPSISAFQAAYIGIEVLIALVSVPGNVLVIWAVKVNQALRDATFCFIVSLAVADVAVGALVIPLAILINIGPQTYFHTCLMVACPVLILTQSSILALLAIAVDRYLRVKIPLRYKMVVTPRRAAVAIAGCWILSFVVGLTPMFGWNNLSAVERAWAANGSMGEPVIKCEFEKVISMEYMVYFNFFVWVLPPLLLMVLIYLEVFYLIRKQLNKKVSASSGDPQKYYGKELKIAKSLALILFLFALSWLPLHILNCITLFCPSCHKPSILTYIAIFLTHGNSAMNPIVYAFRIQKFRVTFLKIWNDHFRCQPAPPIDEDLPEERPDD
In short: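 Competition binding on membranes from CHO cells expressing human A1, labelled with 2 nM [3H]DPCPX. Non-specific binding was defined with 10 µM R-PIA, and incubation was at 25 °C for 60 min. The value is percent inhibition of specific binding at 1 µM test compound (n = 2, average).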

[3] = molecular target: T2, Adenosine receptor A3 (Homo sapiens) (UniProt P0DMS8); assay: Displacement of [3H]NECA from human Adenosine A3 receptor expressed in HeLa cells at 1 uM after 180 mins
T2 sequence (whole entry): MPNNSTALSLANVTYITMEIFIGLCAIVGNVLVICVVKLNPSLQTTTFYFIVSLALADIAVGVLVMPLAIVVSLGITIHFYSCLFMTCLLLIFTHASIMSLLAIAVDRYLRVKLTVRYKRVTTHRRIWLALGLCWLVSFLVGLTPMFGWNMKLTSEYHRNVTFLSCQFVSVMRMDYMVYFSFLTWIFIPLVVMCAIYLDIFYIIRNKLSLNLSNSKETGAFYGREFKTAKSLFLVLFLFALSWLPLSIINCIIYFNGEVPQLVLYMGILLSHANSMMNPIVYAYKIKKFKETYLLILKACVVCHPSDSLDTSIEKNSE

[4] = molecular target: T3, Adenosine receptor A2b (Homo sapiens) (UniProt P29275); assay: Displacement of [3H]DPCPX from human Adenosine A2B receptor expressed in HEK293 cells at 1 uM after 30 mins; assay type: cell-based
T3 sequence (whole entry): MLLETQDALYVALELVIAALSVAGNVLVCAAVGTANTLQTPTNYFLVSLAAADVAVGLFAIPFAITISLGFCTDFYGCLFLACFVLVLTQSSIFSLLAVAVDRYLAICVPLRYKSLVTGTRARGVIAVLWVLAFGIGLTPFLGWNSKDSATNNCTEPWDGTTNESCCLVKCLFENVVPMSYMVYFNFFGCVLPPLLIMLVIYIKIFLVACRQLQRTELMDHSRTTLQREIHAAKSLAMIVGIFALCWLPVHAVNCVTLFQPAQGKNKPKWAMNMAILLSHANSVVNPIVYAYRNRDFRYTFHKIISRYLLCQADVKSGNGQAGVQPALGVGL
In short: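 Membranes from HEK-293 cells expressing human A2B were labelled with 35 nM [3H]DPCPX, with non-specific binding defined by 400 µM NECA, and incubated at 25 °C for 30 min.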

[5] = molecular target: T4, Adenosine receptor A2b (Homo sapiens, UniProt P29275); assay: Displacement of [3H]DPCPX from human Adenosine A2B receptor expressed in HEK293 cells after 30 mins; assay type: cell-based
T4 sequence (P29275 whole entry): T3 sequence (whole entry)

Sequence of Adenosine receptor A2a (Homo sapiens) (P29274 whole entry): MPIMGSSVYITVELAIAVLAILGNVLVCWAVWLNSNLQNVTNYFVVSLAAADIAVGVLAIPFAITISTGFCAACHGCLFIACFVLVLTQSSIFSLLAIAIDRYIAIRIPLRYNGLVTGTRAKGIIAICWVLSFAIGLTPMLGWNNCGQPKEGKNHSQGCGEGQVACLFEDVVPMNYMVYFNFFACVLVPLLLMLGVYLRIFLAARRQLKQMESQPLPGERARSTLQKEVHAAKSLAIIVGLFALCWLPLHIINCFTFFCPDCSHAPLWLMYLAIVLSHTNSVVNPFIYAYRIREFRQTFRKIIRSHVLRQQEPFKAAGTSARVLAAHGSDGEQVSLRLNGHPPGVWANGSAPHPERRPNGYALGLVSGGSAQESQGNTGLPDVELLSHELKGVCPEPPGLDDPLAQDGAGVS

SMILES	Activity [1] [%]	Activity [2] [%]	Activity [3] [%]	Activity [4] [%]	Ki [5] [µM]
CC1=C(C(=O)OC(C)C)C(c2ccco2)NC(=O)N1 (configuration not stated)	30	20	1		
CC1=C(C(=O)OC(C)C)C(c2cccs2)NC(=O)N1 (configuration not stated)	19	37	14	44	
CC1=C(C(=O)OC(C)C)C(c2ccoc2)NC(=O)N1 (configuration not stated)	26	25	3		
CC1=C(C(=O)OC(C)C)C(c2ccsc2)NC(=O)N1 (configuration not stated)	25	26	1		
CCOC(=O)C1=C(C)NC(=O)NC1c1ccco1 (configuration not stated)	41	18	2		
CCOC(=O)C1=C(C)NC(=O)NC1c1cccs1 (configuration not stated)	33	1	1	44	
CCOC(=O)C1=C(C)NC(=O)NC1c1ccoc1 (configuration not stated)	39	21	1		
CCOC(=O)C1=C(C)NC(=O)NC1c1ccsc1 (configuration not stated)	39	22	24		
CC1=C(C(=O)OC(C)C)C(c2ccoc2)n2ccnc2N1 (racemic)	4	1	10		0.277
CC1=C(C(=O)OC(C)C)C(c2ccsc2)n2ncnc2N1 (racemic)	2	3	5		0.817
CCOC(=O)C1=C(C)Nc2nc3ccccc3n2C1c1ccco1 (racemic)	14	5	1		0.012
CC1=C(C(=O)OC(C)C)C(c2ccoc2)n2ncnc2N1 (racemic)	2	2	20		0.35
CC1=C(C(=O)OC(C)C)C(c2ccsc2)n2ccnc2N1 (racemic)	1	3	1		0.847
CC1=C(C(=O)OC(C)C)C(c2cccs2)n2c(nc3ccccc32)N1 (racemic)	17	1	3		0.371
CC1=C(C(=O)OC(C)C)C(c2ccco2)n2ccnc2N1 (racemic)	4	3	2		0.0856
CCOC(=O)C1=C(C)NC(=O)CC1c1ccco1 (racemic)	13	22	24		2.54
CCOC(=O)C1=C(C)Nc2nc3ccccc3n2C1c1ccoc1 (racemic)	11	7	1		0.0206
CCOC(=O)C1=C(C)Nc2nc3ccccc3n2C1c1ccsc1 (racemic)	10	3	2		0.0297
CCOC(=O)C1=C(C)Nc2nc3ccccc3n2C1c1cccs1 (racemic)	16	8	1		0.485
CC1=C(C(=O)OC(C)C)C(c2cccs2)n2ccnc2N1 (racemic)	3	3	5		0.728
CC1=C(C(=O)OC(C)C)C(c2ccoc2)n2c(nc3ccccc32)N1 (racemic)	22	12	2		0.0114
CCOC(=O)C1=C(C)Nc2nccn2C1c1ccco1 (racemic)	5	2	6		0.108
